Sampled rows, rich in hits. Any-hit rate of the full collection: about 1.5%.
HNF4A DNA FP: change in binding of human HNF4 alpha to DNA | P41235 | HNF4a-FITC DNA binding, fluorescence polarization, 1 h | activity change, % at 10 µM | 0.3% of 360,000 active | AID 1224865; in the data active = activity change above about 30%, passing the limit was not always enough
CSN inh: CSN deneddylation inhibition | Q92905 | Purified CSN, SCF-Nedd8-OG deneddylation, fluorescence polarization | inhibition, % at 12.5 µM | 0.38% of 360,000 active;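 active = pattern-corrected inhibition above about 35%, with an unprinted fluorescence ratio check between 0.5 and 1.5, limit read from the data, passing the limit was not always enough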;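 also: 0% = enzyme with substrate and 100% = substrate without enzyme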
Target sequence (Q92905 whole entry, looked up, one chain of several): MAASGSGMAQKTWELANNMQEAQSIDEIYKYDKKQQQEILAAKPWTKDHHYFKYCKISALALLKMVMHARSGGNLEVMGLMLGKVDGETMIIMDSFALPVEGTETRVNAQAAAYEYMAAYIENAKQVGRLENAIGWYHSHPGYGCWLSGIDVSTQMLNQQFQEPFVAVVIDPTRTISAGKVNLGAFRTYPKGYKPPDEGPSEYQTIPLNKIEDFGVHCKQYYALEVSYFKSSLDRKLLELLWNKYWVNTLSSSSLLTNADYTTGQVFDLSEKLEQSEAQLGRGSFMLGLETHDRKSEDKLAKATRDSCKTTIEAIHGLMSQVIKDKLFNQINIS
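Material: purified human Csn5 enzyme expressed in HEK293T cells / Medium: Tris buffer pH 7.5, NaCl, DTT, Tween-20, trehalose, ovalbumin / Compound dosing: 12.5 µM single point / Schedule: 90 min incubation of compound, enzyme and substrate at room temperature / Signal: fluorescence polarization of the substrate / Control set: no-enzyme wells high, enzyme-with-substrate wells low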
ZTA DNA inh: ZTA (EBV) inhibition in EBNA-1 counter-screen | P03206 | ZTA-DNA binding, fluorescence polarization | inhibition, % at 11 µM | 0.15% of 320,000 active; in the data active = inhibition above about 33%
Target sequence (P03206 whole entry, looked up): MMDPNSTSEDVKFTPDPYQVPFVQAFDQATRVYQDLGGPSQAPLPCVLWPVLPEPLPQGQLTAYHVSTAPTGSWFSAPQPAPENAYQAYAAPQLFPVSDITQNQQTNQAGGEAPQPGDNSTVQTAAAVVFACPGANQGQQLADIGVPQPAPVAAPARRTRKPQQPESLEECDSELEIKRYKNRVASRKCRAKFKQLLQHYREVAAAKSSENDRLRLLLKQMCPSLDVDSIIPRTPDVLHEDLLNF
Bfl-1 A1 inh: inhibitors of the anti-apoptotic protein A1, read as caspase activation | 0.066% of 330,000 active | AID 2462 | caspase activation, % (test concentration not listed) | MEF A1-2A-BIM cells, Caspase-Glo 3/7 luminescence, 3 h; percent of clofoctol response, vehicle zero;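 active = over half of replicate activation scores above 10%, or exactly half above 10 with the replicate mean above 10; inconclusive = replicate mean below 10 yet half the replicates above 10; inactive = over half of replicates below 10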
LANA-H2B inh: blocks KSHV LANA binding to histone H2A/H2B; Q9QR71; cell-free LANA-H2A/H2B peptide, fluorescence polarization; inhibition, % (no concentration beside the values); 0.6% of 320,000 active; in the data active = inhibition mostly above about 10%, no sharp cut-off; inactive = mostly below about 6.7%
EBNA-1 inh: blocks EBNA-1 binding to DNA. EBNA-1 DNA binding, fluorescence polarization. inhibition, % at 14.8 µM. 0.34% of 300,000 active; in the data active = inhibition above about 28%
* = called active by the depositor; ? = inconclusive; . = no result given; + = active, no number.

SMILES	HNF4A DNA FP	CSN inh	ZTA DNA inh	Bfl-1 A1 inh	LANA-H2B inh	EBNA-1 inh
Cc1ccc(C(=O)CCC(=O)OCC(=O)Nc2cc(S(=O)(=O)N(C)C)ccc2C)cc1	-1.3	1.1	.	.	.	.
O=C(COC(=O)CCN1C(=O)C2CC=CCC2C1=O)Nc1ccc([N+](=O)[O-])cc1 (stereo not drawn)	1.2	-0.2	.	0.8	-3.4	.
Cc1ccnc(N2CCC(C(=O)Nc3ccc4c(c3)OCCO4)CC2)n1	0.6	4.1	4.5	0.1	-2.9	-7.6
NC(=O)c1nn(CC(=O)Nc2cccc(S(=O)(=O)N3CCCCCC3)c2)c(=O)c2ccccc12	1.8	-4.1	-12.3	0.1	+	.
CC(=O)Nc1ccccc1-c1nnn(CC(=O)Nc2ccc3c(c2)OCCO3)n1	-4.5	3.0	9.5	0.7	-2.8	5.8
COC(=O)CCC(=O)OC1(C)C(=O)C=C2C=C(c3ccsc3)OC=C2C1=O (stereo not drawn)	8.5	38.4*	21.9	0.6	1.9	16.6
CC1CCCN(Cc2nc3c(c(=O)n(C)c(=O)n3C)n2CC(N)=O)C1 (stereo not drawn)	0.4	1.4	5.0	0.0	13.5*	6.6
CCOC(=O)c1ccc(Oc2coc3cc(O)ccc3c2=O)cc1	1.6	-1.8	5.4	1.7	-2.3	-8.2
CC1(c2cccc(Br)c2)NC(=O)N(CC(=O)c2ccc3c(c2)OCO3)C1=O (stereo not drawn)	2.2	-1.5	.	.	.	.
CC1=Nc2ccccc2/C1=C\c1nc(-c2ccccc2)oc1O	28.2	15.7	5.3	0.9	-2.1	6.9
COC(=O)c1ccccc1-c1c2ccc(=N)cc-2oc2cc(N)ccc12	-96.0	-73.5	15.6	2.0	192.2*	.
Cc1ccc(N(CC2CO2)S(=O)(=O)c2ccccc2[N+](=O)[O-])cc1 (stereo not drawn)	0.2	3.1	9.8	0.4	-0.6	4.9
CCOc1cccc2cc(-c3nnc(NCc4ccc5c(c4)OCO5)s3)c(=O)oc12	52.1*	45.6*	0.6	-1.0	.	10.3
CCCCCCC(C)n1cc(C(C)=O)c(=O)[nH]c1=O (stereo not drawn)	-0.5	49.7*	-15.5	0.7	3.7	-3.5
CC(C)(C)c1ccc(C(=O)Nn2cnnc2)cc1	3.0	-2.3	4.0	0.1	-25.5	-3.8
O=C(O)c1cccc(Cn2c(Cl)c(/C=N/NC(=O)c3ccccc3Cl)sc2=O)c1	-1.3	-3.0	12.5	0.5	1.1	-2.8
CCOC(=O)/C=c1\s/c(=C\c2ccc(C)cc2)c(=O)n1CC(=O)NCc1ccco1	3.3	10.9	11.1	1.4	3.8	44.6*
c1ccc(CSc2ccc(-c3ccco3)nn2)cc1	3.2	-5.3	-5.9	0.8	.	14.2
CN(C(=O)COC(=O)C(C)(C)Oc1ccc(Cl)cc1)c1c(N)n(Cc2ccccc2)c(=O)[nH]c1=O	-0.5	2.7	1.4	0.5	-10.2	1.4
Cc1ccc(-n2c(=O)c3cc4c(=O)n(-c5ccc(C)c(C)c5)c(=O)c4c(C(=O)c4ccc(C(=O)O)cc4)c3c2=O)cc1C	-57.6	83.9*	-5.8	-0.3	1.4	6.9
COc1ccccc1-c1cc2nc(C)c(CCC(=O)NC(C)CCc3ccco3)c(C)n2n1 (stereo not drawn)	-0.1	2.2	8.8	0.9	-2.9	-7.7
O=C(NCc1cccc(C(F)(F)F)c1)C1CCCN(c2ncccn2)C1 (stereo not drawn)	-1.6	6.3	-15.4	0.0	130.8*	-8.5
O=C(CSc1nc2c(c(=O)n1-c1ccc(Br)cc1)SCC2)Nc1nccs1	-1.0	3.0	-22.3	0.8	3.9	31.7*
Cc1ccc(-c2ccc(/C=C(\C#N)C(=O)Nc3cc(C)nn3-c3ccccc3)o2)cc1	.	.	-11.1	32.6*	23.4*	-14.0
CCCCN1C(=O)C(=O)c2cc(Cl)ccc21	2.4	0.0	.	0.6	+	.
SMILES	HNF4A DNA FP	CSN inh	ZTA DNA inh	Bfl-1 A1 inh	LANA-H2B inh	EBNA-1 inh
COC(=O)Cc1c(C)c2ccc(OC3CCCCC3=O)cc2oc1=O (stereo not drawn)	-2.2	3.2	.	2.0	3.5	.
COc1ccc(-c2ccc3c(c2)S(=O)(=O)c2cccc(C(=O)N4CCN(c5c(Cl)cncc5Cl)CC4)c2C3=O)cc1OC	42.2*	21.0	.	2.7	-4.4	.
CC1CCCC(NC(=O)C2CCN(S(=O)(=O)N3CCOCC3)CC2)C1C (stereo not drawn)	2.9	0.0	12.2	0.3	5.7	14.5
O=C(CCCn1c(=O)[nH]c2cc(Cl)ccc2c1=O)NCCC1=CCCCC1	-1.4	6.3	-5.7	0.3	-0.1	-2.2
COc1ccccc1OC(=O)CCN1c2ccccc2Sc2ccccc21	5.2	-3.9	-1.4	0.2	-2.3	8.1
CCCC[C@@H]1CNCCN1CCc1cccc(F)c1	2.4	5.0	-26.9	-1.4	-3.8	-5.3
Cc1ccc(NC(=O)C(C)OC(=O)COc2cccc(C(F)(F)F)c2)cc1 (stereo not drawn)	-1.8	-6.6	-1.1	0.7	18.7*	.
CCN(CC)CCCN=Cc1c(O)n(-c2c(C)cccc2C)c(=O)c2ccccc12	4.2	-1.9	-1.2	-0.1	-0.4	2.6
O=[N+]([O-])c1ccc(-c2cn(-c3ccc(Cl)cc3)cn2)cc1	40.1*	5.2	.	.	.	.
O=C(NC(=S)Nn1cnc2c(cnn2-c2ccccc2)c1=O)c1ccc(Oc2ccccc2)cc1	-0.3	4.3	-0.7	-0.2	0.3	31.0*
O=C(c1cc[n+]([O-])cc1)N1CCCC(N2CCN(c3cccc(C(F)(F)F)c3)CC2)C1 (stereo not drawn)	-0.6	0.7	1.2	-0.4	21.0*	-1.3
COc1ccc(OC)c(S(=O)(=O)Oc2ccc(N)c3ccccc23)c1	6.3	12.9	10.5	2.0	0.4	-1.9
Cc1cc(Cl)ccc1OCCCC(=O)OCC(=O)Nc1cccc(S(N)(=O)=O)c1	-1.3	-0.4	-1.7	-0.4	3.2	.
CC(C)Oc1ccc(CNC(=O)CCC(=O)N2CC(C)Sc3ccccc32)cc1 (stereo not drawn)	0.1	-2.6	-15.9	0.0	27.4*	-7.0
CC1=CSC2=NC(=O)/C(=C\c3cccn3-c3ccccc3)C(=N)N12	7.9	3.6	7.1	-0.4	-10.3	6.3
CN(C)c1ccc2c(c1)Sc1cc(N(C)C)ccc1N2C(=O)c1ccccc1	-3.1	6.3	-4.3	1.8	0.2	1.7
O=Cc1ccc2c(c1)OCCOCCOCCOCCO2	-2.5	-2.6	.	.	.	.
Cc1ccccc1-n1nc(C)c(N=O)c1N	1.6	5.9	-2.7	-0.4	30.3*	-1.9
CCOC(=O)C1C(=O)OC2(CCOC(C)(C)C2)C1C(=O)OCC (stereo not drawn)	-3.9	0.0	-27.8	-1.3	29.1*	-6.0
CCC(=O)Nc1ccc(Cl)c(NC(=S)NC(=O)COc2ccccc2)c1	-3.0	1.0	1.1	-0.8	-2.9	10.8
COc1cc(/C=C/c2nc3ccccc3c(=O)[nH]2)cc(Cl)c1O	40.3*	21.2	-5.8	-4.5	2.2	-9.8
CC(=O)Nc1ccc2c(c1)C(C)(C)C(C)N2C (stereo not drawn)	.	.	60.4*	-0.6	2.9	45.5*
N/C(=N\N=C\c1ccc(O)c(O)c1)c1nonc1N	-2.4	0.7	-4.7	-8.4	17.8*	-12.9
O=C(Nc1cccnc1)c1cc(-c2cccs2)on1	1.5	8.9	-6.6	0.4	91.8*	14.1
COc1ccc(CCNC(=O)C2CC2)cc1OC	-2.7	-3.5	-7.9	1.1	-7.5	4.8
CCOC1=C2CN(S(=O)(=O)c3ccc(C)cc3)[C@H](c3ccccc3)C[C@H]2[C@H]2C(=O)N(c3ccccc3)C(=O)[C@H]2C1	-3.5	2.1	.	.	.	.
